Where “and” joins values, the source holds several entries; their conditions need not be identical. Equal values may be shown once.
System: HEK-293T
Test: Multiplex assay against HEK293T
Type: toxicity, cell-based
Settings: human, number of replicates 2
In short: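 Values for tubulin, mitochondrial-mass and membrane-permeability phenotypes are per cents of cells with healthy nuclei. These cells were identified by CellPathfinder machine-learning gating of live cells that had been stained at seeding with Hoechst33342, BioTracker Green Microtubule Cytoskeleton Dye, MitoTracker Red and Annexin V Alexa Fluor 680 and imaged on a CQ1 microscope at 37°C and 5% CO2 after compound addition. The gating first set Hoechst high-intensity objects apart from normal cells, then split normal cells into healthy, pyknosed or fragmented nuclei, and pyknosed cells into mitotic or apoptotic.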

[1] = 12 h, 1 µM, compound concentration 1 uM
[2] = 12 h, 10 µM, compound concentration 10 uM
[3] = 24 h, 1 µM, compound concentration 1 uM
[4] = 24 h, 10 µM, compound concentration 10 uM
[5] = 48 h, 1 µM, compound concentration 1 uM
[6] = 48 h, 10 µM, compound concentration 10 uM

## COc1ccc2cc(S(=O)(=O)N[C@H](CC(=O)N[C@H](Cc3ccc(CN4[C@H](C)CCC[C@@H]4C)cc3)C(=O)N(C)C(C)C)c3ccc4c(c3)OCO4)ccc2c1.Cl
[1]
  Population Apoptotic (%): 40% and 62%
  Population Fragmented Nuclei (%): 2% and 1%
  Population Healthy Nuclei (%): 85% and 84%
  Population Hoechst High Intensity Objects (%): 5% and 6%
  Population Membrane Permeable-Phenotype (%): 5%
  Population Mitochondria Different-Phenotype (%): 29% and 26%
  Population Mitotic Cells (%): 59% and 37%
  Population Normal (%): 94% and 93%
  Population Pyknosed Nuclei (%): 11% and 13%
  Population Tubulin-Different-Phenotype (%): 86% and 85%
  Total Cell Count: 531 and 472
[2]
  Population Apoptotic (%): 76% and 70%
  Population Fragmented Nuclei (%): 1% and 3%
  Population Healthy Nuclei (%): 82% and 83%
  Population Hoechst High Intensity Objects (%): 10% and 9%
  Population Membrane Permeable-Phenotype (%): 1% and 4%
  Population Mitochondria Different-Phenotype (%): 82% and 70%
  Population Mitotic Cells (%): 23% and 29%
  Population Normal (%): 89% and 90%
  Population Pyknosed Nuclei (%): 15% and 12%
  Population Tubulin-Different-Phenotype (%): 85% and 82%
  Total Cell Count: 395 and 352
[3]
  Population Apoptotic (%): 52% and 56%
  Population Fragmented Nuclei (%): 5%
  Population Healthy Nuclei (%): 86% and 83%
  Population Hoechst High Intensity Objects (%): 6% and 9%
  Population Membrane Permeable-Phenotype (%): 4%
  Population Mitochondria Different-Phenotype (%): 19% and 22%
  Population Mitotic Cells (%): 47% and 43%
  Population Normal (%): 93% and 90%
  Population Pyknosed Nuclei (%): 7% and 10%
  Population Tubulin-Different-Phenotype (%): 74% and 73%
  Total Cell Count: 766 and 588
[4]
  Population Apoptotic (%): 80% and 69%
  Population Fragmented Nuclei (%): 2% and 5%
  Population Healthy Nuclei (%): 76% and 75%
  Population Hoechst High Intensity Objects (%): 10% and 15%
  Population Membrane Permeable-Phenotype (%): 1% and 2%
  Population Mitochondria Different-Phenotype (%): 88% and 86%
  Population Mitotic Cells (%): 19% and 30%
  Population Normal (%): 89% and 84%
  Population Pyknosed Nuclei (%): 20% and 19%
  Population Tubulin-Different-Phenotype (%): 78% and 75%
  Total Cell Count: 417 and 393
[5]
  Population Apoptotic (%): 18% and 44%
  Population Fragmented Nuclei (%): 10% and 8%
  Population Healthy Nuclei (%): 84% and 85%
  Population Hoechst High Intensity Objects (%): 8% and 9%
  Population Membrane Permeable-Phenotype (%): 6% and 3%
  Population Mitochondria Different-Phenotype (%): 5% and 4%
  Population Mitotic Cells (%): 81% and 55%
  Population Normal (%): 91% and 90%
  Population Pyknosed Nuclei (%): 4% and 6%
  Population Tubulin-Different-Phenotype (%): 44% and 41%
  Total Cell Count: 1592 and 1105
[6]
  Population Apoptotic (%): 88% and 78%
  Population Fragmented Nuclei (%): 6% and 9%
  Population Healthy Nuclei (%): 81% and 80%
  Population Hoechst High Intensity Objects (%): 14% and 17%
  Population Membrane Permeable-Phenotype (%): 2% and 3%
  Population Mitochondria Different-Phenotype (%): 78% and 79%
  Population Mitotic Cells (%): 12% and 21%
  Population Normal (%): 85% and 82%
  Population Pyknosed Nuclei (%): 11% and 10%
  Population Tubulin-Different-Phenotype (%): 84% and 87%
  Total Cell Count: 498 and 427

## CSc1cc2c(cc1C(F)(F)F)N(C(=O)Nc1cccnc1)CC2
[1]
  Population Apoptotic (%): 48% and 46%
  Population Fragmented Nuclei (%): 2% and 3%
  Population Healthy Nuclei (%): 87% and 85%
  Population Hoechst High Intensity Objects (%): 4% and 5%
  Population Membrane Permeable-Phenotype (%): 4% and 3%
  Population Mitochondria Different-Phenotype (%): 9% and 18%
  Population Mitotic Cells (%): 51% and 53%
  Population Normal (%): 95% and 94%
  Population Pyknosed Nuclei (%): 10%
  Population Tubulin-Different-Phenotype (%): 41% and 47%
  Total Cell Count: 690 and 549
[2]
  Population Apoptotic (%): 51% and 43%
  Population Fragmented Nuclei (%): 5% and 2%
  Population Healthy Nuclei (%): 84%
  Population Hoechst High Intensity Objects (%): 5%
  Population Membrane Permeable-Phenotype (%): 3%
  Population Mitochondria Different-Phenotype (%): 5% and 14%
  Population Mitotic Cells (%): 48% and 56%
  Population Normal (%): 94%
  Population Pyknosed Nuclei (%): 9% and 12%
  Population Tubulin-Different-Phenotype (%): 39%
  Total Cell Count: 679 and 494
[3]
  Population Apoptotic (%): 25% and 42%
  Population Fragmented Nuclei (%): 5% and 4%
  Population Healthy Nuclei (%): 88% and 87%
  Population Hoechst High Intensity Objects (%): 6% and 5%
  Population Membrane Permeable-Phenotype (%): 2%
  Population Mitochondria Different-Phenotype (%): 3% and 6%
  Population Mitotic Cells (%): 74% and 57%
  Population Normal (%): 93% and 94%
  Population Pyknosed Nuclei (%): 5% and 8%
  Population Tubulin-Different-Phenotype (%): 27% and 31%
  Total Cell Count: 1189 and 774
[4]
  Population Apoptotic (%): 20% and 36%
  Population Fragmented Nuclei (%): 10% and 6%
  Population Healthy Nuclei (%): 85% and 87%
  Population Hoechst High Intensity Objects (%): 5% and 7%
  Population Membrane Permeable-Phenotype (%): 3% and 2%
  Population Mitochondria Different-Phenotype (%): 2% and 5%
  Population Mitotic Cells (%): 79% and 63%
  Population Normal (%): 94% and 92%
  Population Pyknosed Nuclei (%): 4% and 6%
  Population Tubulin-Different-Phenotype (%): 26% and 21%
  Total Cell Count: 1164 and 681
[5]
  Population Apoptotic (%): 5% and 7%
  Population Fragmented Nuclei (%): 14% and 9%
  Population Healthy Nuclei (%): 83% and 88%
  Population Hoechst High Intensity Objects (%): 9% and 10%
  Population Membrane Permeable-Phenotype (%): 6% and 4%
  Population Mitochondria Different-Phenotype (%): 0%
  Population Mitotic Cells (%): 94% and 92%
  Population Normal (%): 90% and 89%
  Population Pyknosed Nuclei (%): 2%
  Population Tubulin-Different-Phenotype (%): 14% and 17%
  Total Cell Count: 2977 and 1800
[6]
  Population Apoptotic (%): 5% and 6%
  Population Fragmented Nuclei (%): 20% and 12%
  Population Healthy Nuclei (%): 77% and 84%
  Population Hoechst High Intensity Objects (%): 9% and 7%
  Population Membrane Permeable-Phenotype (%): 7% and 6%
  Population Mitochondria Different-Phenotype (%): 0% and 1%
  Population Mitotic Cells (%): 94% and 93%
  Population Normal (%): 90% and 92%
  Population Pyknosed Nuclei (%): 1% and 2%
  Population Tubulin-Different-Phenotype (%): 11% and 13%
  Total Cell Count: 2869 and 1725

## COc1cc(N(C)c2ccnc3ccc(C(F)(F)F)cc23)cc(OC)c1OC
[1]
  Population Apoptotic (%): 58% and 48%
  Population Fragmented Nuclei (%): 5% and 4%
  Population Healthy Nuclei (%): 81% and 79%
  Population Hoechst High Intensity Objects (%): 7% and 6%
  Population Membrane Permeable-Phenotype (%): 2% and 5%
  Population Mitochondria Different-Phenotype (%): 13% and 17%
  Population Mitotic Cells (%): 41% and 51%
  Population Normal (%): 92% and 93%
  Population Pyknosed Nuclei (%): 12% and 16%
  Population Tubulin-Different-Phenotype (%): 50% and 48%
  Total Cell Count: 523 and 568
[2]
  Population Apoptotic (%): 42% and 52%
  Population Fragmented Nuclei (%): 3% and 2%
  Population Healthy Nuclei (%): 82% and 80%
  Population Hoechst High Intensity Objects (%): 5%
  Population Membrane Permeable-Phenotype (%): 5% and 3%
  Population Mitochondria Different-Phenotype (%): 34% and 29%
  Population Mitotic Cells (%): 57% and 47%
  Population Normal (%): 94%
  Population Pyknosed Nuclei (%): 14% and 17%
  Population Tubulin-Different-Phenotype (%): 79% and 82%
  Total Cell Count: 570 and 542
[3]
  Population Apoptotic (%): 54% and 36%
  Population Fragmented Nuclei (%): 5% and 6%
  Population Healthy Nuclei (%): 83% and 85%
  Population Hoechst High Intensity Objects (%): 7% and 6%
  Population Membrane Permeable-Phenotype (%): 3% and 5%
  Population Mitochondria Different-Phenotype (%): 6% and 4%
  Population Mitotic Cells (%): 45% and 63%
  Population Normal (%): 92% and 93%
  Population Pyknosed Nuclei (%): 10% and 8%
  Population Tubulin-Different-Phenotype (%): 33% and 26%
  Total Cell Count: 845 and 846
[4]
  Population Apoptotic (%): 46% and 53%
  Population Fragmented Nuclei (%): 3% and 4%
  Population Healthy Nuclei (%): 84% and 83%
  Population Hoechst High Intensity Objects (%): 5%
  Population Membrane Permeable-Phenotype (%): 3% and 1%
  Population Mitochondria Different-Phenotype (%): 31% and 20%
  Population Mitotic Cells (%): 53% and 46%
  Population Normal (%): 94%
  Population Pyknosed Nuclei (%): 11% and 12%
  Population Tubulin-Different-Phenotype (%): 69% and 64%
  Total Cell Count: 762 and 740
[5]
  Population Apoptotic (%): 16% and 24%
  Population Fragmented Nuclei (%): 12% and 11%
  Population Healthy Nuclei (%): 83% and 84%
  Population Hoechst High Intensity Objects (%): 7%
  Population Membrane Permeable-Phenotype (%): 5% and 4%
  Population Mitochondria Different-Phenotype (%): 0%
  Population Mitotic Cells (%): 83% and 75%
  Population Normal (%): 92%
  Population Pyknosed Nuclei (%): 3%
  Population Tubulin-Different-Phenotype (%): 12% and 11%
  Total Cell Count: 2086 and 2004
[6]
  Population Apoptotic (%): 26% and 38%
  Population Fragmented Nuclei (%): 9% and 7%
  Population Healthy Nuclei (%): 85% and 86%
  Population Hoechst High Intensity Objects (%): 7% and 8%
  Population Membrane Permeable-Phenotype (%): 3% and 1%
  Population Mitochondria Different-Phenotype (%): 9%
  Population Mitotic Cells (%): 73% and 61%
  Population Normal (%): 92% and 91%
  Population Pyknosed Nuclei (%): 5%
  Population Tubulin-Different-Phenotype (%): 48% and 46%
  Total Cell Count: 1391 and 1324
